Data from article PMC11847724 (Neoplasia (New York, N.Y.), 2025).
Read-outs that look alike come from different tables or passages of the source.

Tests used:
[1] = system: participants with advanced or metastatic solid tumors; type: in vivo, human
Method in brief: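 Open-label, first-in-human 3 + 3 escalation in adults with recurrent, locally advanced or metastatic solid tumors lacking standard therapy. Test compound was given orally once daily from 25 up to 700 mg/day (modified Fibonacci steps) in 28-day cycles for 6 to 8 cycles, with no intrapatient escalation. The safety population was everyone dosed at least once. AEs were coded by MedDRA and graded by NCI CTCAE v4.03. DLT was assessed in cycle 1, and MTD was the highest dose with DLT in under one-third of a cohort.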

ALK = settings: preclinical studies ref 9, 10; cited from earlier work
[2] = system: ALK- and FAK-driven xenograft models; settings: multiple ALK- and FAK-driven xenograft models ref 9, 10; cited from earlier work
[3] = all tested species ref 9; cited from earlier work
rats = settings: highest dose administered; cited from earlier work

In the case of `CNC(=O)c1ccccc1Nc1nc(Nc2ccc3c(c2OC)CCC[C@H](N2CCN(CCO)CC2)C3)ncc1Cl` [ESK-440], the “AE: Nausea” value ([1]; 350 mg/day (n = 4)) is reported as 2 (50) Number (%) of participants, the “AE: Pyrexia” value ([1]; 350 mg/day (n = 4)) is reported as 1 (25) Number (%) of participants and the “AE: Vomiting” value ([1]; 350 mg/day (n = 4)) is reported as 1 (25) Number (%) of participants. The “Any AE” value ([1]; 350 mg/day (n = 4)) was 4 (100) Number (%) of participants, the Deaths ([1]; 350 mg/day (n = 4)) was 0 Number (%) of participants and the “Grade 3-5 AE” value ([1]; 350 mg/day (n = 4)) was 2 (50) Number (%) of participants. The “Other serious AEs” value ([1]; 350 mg/day (n = 4)) was 1 (25) Number (%) of participants, the “Treatment-related AE” value ([1]; 350 mg/day (n = 4)) was 3 (75) Number (%) of participants and the “Withdrawn from treatment due to AE” value ([1]; 350 mg/day (n = 4)) was 1 (25) Number (%) of participants. For the same compound, the “AE: Cough” value ([1]; 500 mg/day (n = 6)) was 1 (17) Number (%) of participants, the “AE: Decreased appetite” value ([1]; 500 mg/day (n = 6)) was 2 (33) Number (%) of participants and the “AE: Diarrhea” value ([1]; 500 mg/day (n = 6)) was 2 (33) Number (%) of participants. For the same compound, the “AE: Edema peripheral” value ([1]; 500 mg/day (n = 6)) was 0 Number (%) of participants, the “AE: Fatigue” value ([1]; 500 mg/day (n = 6)) was 2 (33) Number (%) of participants and the “AE: Nausea” value ([1]; 500 mg/day (n = 6)) was 5 (83) Number (%) of participants. For the same compound, the “AE: Pyrexia” value ([1]; 500 mg/day (n = 6)) was 2 (33) Number (%) of participants, the “AE: Vomiting” value ([1]; 500 mg/day (n = 6)) was 5 (83) Number (%) of participants and the “Any AE” value ([1]; 500 mg/day (n = 6)) was 6 (100) Number (%) of participants. The Deaths ([1]; 500 mg/day (n = 6)) was 0 Number (%) of participants, the “Grade 3-5 AE” value ([1]; 500 mg/day (n = 6)) was 1 (17) Number (%) of participants and the “Other serious AEs” value ([1]; 500 mg/day (n = 6)) was 1 (17) Number (%) of participants. The “Treatment-related AE” value ([1]; 500 mg/day (n = 6)) was 5 (83) Number (%) of participants, the “Withdrawn from treatment due to AE” value ([1]; 500 mg/day (n = 6)) was 2 (33) Number (%) of participants and the “participants reporting a DLT” value ([1]; 500 mg/day treatment group) was 1 participants. The “AE: Cough” value ([1]; 700 mg/day (n = 5)) was 0 Number (%) of participants, the “AE: Decreased appetite” value ([1]; 700 mg/day (n = 5)) was 2 (40) Number (%) of participants and the “AE: Diarrhea” value ([1]; 700 mg/day (n = 5)) was 1 (20) Number (%) of participants. For the same compound, the “AE: Edema peripheral” value ([1]; 700 mg/day (n = 5)) was 1 (20) Number (%) of participants, the “AE: Fatigue” value ([1]; 700 mg/day (n = 5)) was 4 (80) Number (%) of participants and the “AE: Nausea” value ([1]; 700 mg/day (n = 5)) was 5 (100) Number (%) of participants. For the same compound, the “AE: Pyrexia” value ([1]; 700 mg/day (n = 5)) was 0 Number (%) of participants, the “AE: Vomiting” value ([1]; 700 mg/day (n = 5)) was 3 (60) Number (%) of participants and the “Any AE” value ([1]; 700 mg/day (n = 5)) was 5 (100) Number (%) of participants. The Deaths ([1]; 700 mg/day (n = 5)) was 1 (20) Number (%) of participants, the “Grade 3-5 AE” value ([1]; 700 mg/day (n = 5)) was 4 (80) Number (%) of participants and the “Other serious AEs” value ([1]; 700 mg/day (n = 5)) was 0 Number (%) of participants. For the same compound, the “Treatment-related AE” value ([1]; 700 mg/day (n = 5)) was 5 (100) Number (%) of participants, the “Withdrawn from treatment due to AE” value ([1]; 700 mg/day (n = 5)) was 2 (40) Number (%) of participants and the “participants reporting a DLT” value ([1]; 700 mg/day treatment group) was 2 participants. For the same compound, the “deaths considered by investigators related to ESK-440” value ([1]; 4 deaths during study) was “None”, the AE cough ([1]; Overall (N = 32)) was 16% and the AE decreased appetite ([1]; Overall (N = 32)) was 28%. It also gave an AE diarrhea ([1]; Overall (N = 32)) of 25%, an AE fatigue ([1]; Overall (N = 32)) of 53% and an AE nausea ([1]; Overall (N = 32)) of 53%. The AE peripheral edema ([1]; Overall (N = 32)) was 16%, the AE pyrexia ([1]; Overall (N = 32)) was 19% and the AE vomiting ([1]; Overall (N = 32)) was 38%. The “AE: Cough” value ([1]; Overall (N = 32)) was 5 (16) Number (%) of participants, the “AE: Decreased appetite” value ([1]; Overall (N = 32)) was 9 (28) Number (%) of participants and the “AE: Diarrhea” value ([1]; Overall (N = 32)) was 8 (25) Number (%) of participants. For the same compound, the “AE: Edema peripheral” value ([1]; Overall (N = 32)) was 5 (16) Number (%) of participants, the “AE: Fatigue” value ([1]; Overall (N = 32)) was 17 (53) Number (%) of participants and the “AE: Nausea” value ([1]; Overall (N = 32)) was 17 (53) Number (%) of participants. The “AE: Pyrexia” value ([1]; Overall (N = 32)) was 6 (19) Number (%) of participants, the “AE: Vomiting” value ([1]; Overall (N = 32)) was 12 (38) Number (%) of participants and the “Any AE” value ([1]; Overall (N = 32)) was 31 (97) Number (%) of participants. The Deaths ([1]; Overall (N = 32)) was 4 (13) Number (%) of participants, the “Grade 3-5 AE” value ([1]; Overall (N = 32)) was 15 (47) Number (%) of participants and the “Other serious AEs” value ([1]; Overall (N = 32)) was 9 (28) Number (%) of participants. The “Withdrawn from treatment due to AE” value ([1]; Overall (N = 32)) was 7 (22) Number (%) of participants, the “at least 1 AE” value ([1]; Overall (N = 32)) was 97% and the “deaths reported during the study” value ([1]; Overall (N = 32)) was 4. The “grade 3+ AEs” value ([1]; Overall (N = 32)) was 47%, the “withdrew from treatment due to AEs” value ([1]; Overall (N = 32)) was 22% and the “nature of the DLT” value ([1]; all 3 cases, considered related to ESK-440) was “grade 3 nausea”. The “participants reporting a DLT” value ([1]; all dose groups) was “Three”, the “changes in vital signs, ECG findings, physical exam findings, pulmonary function tests” value ([1]; during the study) was “no clinically significant changes” and the “decline in ECOG performance status” value ([1]; from baseline) was 13 participants. The “QTcF value meeting protocol-defined DLT criterion (>500 msec)” value ([1]; in vivo) was “No patient”, the “no change from baseline in ECOG performance status” value ([1]; in vivo) was “Nineteen” and the “SAEs considered related to ESK-440” value ([1]; of SAEs in nine participants, nausea) was 1. The “maximum tolerated dose (MTD)” value ([1]; oral, 28-day cycle, DLT in cycle 1) was 500 mg/day, the potency (ALK) was “low nanomolar” and the antitumor efficacy [2] was “dose-dependent antitumor efficacy”. The oral bioavailability [3] was “acceptable” and the “highest non-severely toxic dose (HNSTD)” value (rats) was 30 mg/kg.
